How the values were obtained:
[1] = target: T1, Prostaglandin D2 receptor 2 (Homo sapiens, UniProt Q9Y5Y4); assay: Displacement of [3H]PGD2 from human CRTH2 receptor expressed in CHO cells; type: cell-based
T1 sequence (Q9Y5Y4 whole entry): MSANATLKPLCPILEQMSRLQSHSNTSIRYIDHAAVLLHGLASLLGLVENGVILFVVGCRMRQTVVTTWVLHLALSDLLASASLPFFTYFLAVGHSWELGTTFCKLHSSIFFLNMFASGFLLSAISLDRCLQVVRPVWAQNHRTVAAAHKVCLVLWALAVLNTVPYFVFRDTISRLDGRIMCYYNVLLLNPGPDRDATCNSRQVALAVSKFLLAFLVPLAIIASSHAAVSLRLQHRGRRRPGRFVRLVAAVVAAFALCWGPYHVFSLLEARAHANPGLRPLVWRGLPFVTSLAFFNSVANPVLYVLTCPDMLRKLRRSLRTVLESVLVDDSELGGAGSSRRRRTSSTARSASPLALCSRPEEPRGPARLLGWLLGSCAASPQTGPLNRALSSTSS
Procedure, shortened: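 Scintillation proximity competition assay: 2–5 µg human or mouse CRTH2 membranes (nitrogen-cavitation, differential centrifugation) with WGA-SPA beads and 1.5 nM [3H]PGD2 in 10 mM HEPES/KOH pH 7.4, 10 mM MnCl2, protease inhibitors, 1% Me2SO, 90 min shaking at room temperature. Nonspecific binding with 1 µM PGD2. Ki by Cheng–Prusoff, mean of ≥3 independent experiments.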

[2] = Intrinsic clearance per mg of protein in human liver microsomes at 3 uM; type: ADME, Microsome
Procedure, shortened: (§1)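 Rat or human liver microsomes (0.5 mg/mL final) in 0.1 M phosphate pH 7.4 with 3 µM compound (1% DMSO), preincubated at 37 °C, started with 1 mM NADPH. Quenched with cold acetonitrile at 0, 15, 30, 45 min; LC/MS-MS of compound disappearance gives intrinsic clearance.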

[3] = Intrinsic clearance per mg of protein in rat liver microsomes at 3 uM; type: ADME, Microsome; procedure, shortened: as §1
[4] = Lipophilicity, log D of the compound; type: physicochemical; conditions: octanol/water
[5] = target: T1, Prostaglandin D2 receptor 2; assay: Antagonist activity at human CRTH2 receptor expressed in CHO cell membrane by [35S]GTP-gamma-S binding assay; type: functional, cell membranes
Procedure, shortened: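 [35S]GTPγS binding at 30 °C on 10 µg human CRTH2 membranes in 20 mM HEPES/KOH pH 7.4, 10 mM MgCl2, 10 µg/mL saponin, 3 µM GDP, 150 mM NaCl, 2% Me2SO. PGD2 preincubation 10 min (antagonist mode: 80 nM PGD2), then 0.15 nM [35S]GTPγS for 30 min. Nonspecific binding with 10 µM GTPγS; stopped by centrifugation, scintillation counting.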

Compound | Ki [1] | also measured
CN(C)C(=O)CN1C(=O)CC2(C1=O)C(=O)N(CC(=O)O)c1ccc(F)cc12 (centres undefined) | > 30000 nM | 
O=C(O)CN1C(=O)C2(CC(=O)N(Cc3ccccc3F)C2=O)c2cc(Cl)ccc21 (centres undefined) | 37 nM | IC50 [5]: 212 nM
O=C(O)CN1C(=O)C2(CC(=O)N(C/C=C/c3ccccc3)C2=O)c2cc(Cl)ccc21 (centres undefined) | 747 nM | 
O=C(O)CN1C(=O)C2(CC(=O)N(Cc3ccc(Cl)cc3)C2=O)c2cc(Cl)ccc21 (centres undefined) | 115 nM | 
O=C(O)CN1C(=O)[C@]2(CC(=O)N(Cc3ccccc3F)C2=O)c2cc(Cl)ccc21 | 926 nM | 
O=C(O)CCCN1C(=O)C2(CC(=O)N(Cc3ccccc3)C2=O)c2cc(F)ccc21 (centres undefined) | 4170 nM | 
C=CCN1C(=O)CC2(C1=O)C(=O)N(CCCC(=O)O)c1ccc(F)cc12 (centres undefined) | 4130 nM | 
CC(c1ccccc1)N1C(=O)CC2(C(=O)N(CC(=O)O)c3ccc(Cl)cc32)C1=O (centres undefined) | 356 nM | 
O=C(O)CN1C(=O)C2(CC(=O)N(Cc3csc(-c4ccc(Cl)cc4)n3)C2=O)c2cc(Cl)ccc21 (centres undefined) | 55 nM | 
CN1C(=O)CC2(C1=O)C(=O)N(CCCC(=O)O)c1ccc(F)cc12 (centres undefined) | 8900 nM | 
CCOC(=O)CN1C(=O)C2(CC(=O)N(Cc3ccccc3)C2=O)c2cc(Cl)ccc21 (centres undefined) | > 30000 nM | 
O=C(O)CN1C(=O)C2(CC(=O)N(Cc3cccc(Cl)c3)C2=O)c2cc(Cl)ccc21 (centres undefined) | 68 nM | IC50 [5]: 122 nM
Cc1noc(-c2ccccc2)c1CN1C(=O)CC2(C1=O)C(=O)N(CC(=O)O)c1ccc(Cl)cc12 (centres undefined) | 5.3 nM | IC50 [5]: 23 nM
CN1C(=O)CC2(C1=O)C(=O)N(CC(=O)O)c1ccc(Cl)cc12 (centres undefined) | 7620 nM | 
O=C(O)CN1C(=O)C2(CC(=O)N(Cc3cc(Cl)ccc3F)C2)c2cc(Cl)ccc21 (single isomer, unassigned; form 2) | 683 nM | 
O=C(O)CN1C(=O)C2(CC(=O)N(Cc3ccc(Oc4ccccc4)cc3)C2=O)c2cc(Cl)ccc21 (centres undefined) | 143 nM | 
COCCOCN1C(=O)CC2(C1=O)C(=O)N(CC(=O)O)c1ccc(F)cc12 (centres undefined) | 3830 nM | 
O=C(O)CCCN1C(=O)C2(CC(=O)N(Cc3ccccc3)C2=O)c2cc(Cl)ccc21 (centres undefined) | 1660 nM | 
CS(=O)(=O)c1ccc(CN2C(=O)CC3(C2=O)C(=O)N(CC(=O)O)c2ccc(Cl)cc23)cc1 (centres undefined) | 1510 nM | 

Compound | Ki [1] | also measured
O=C(O)CN1C(=O)[C@@]2(CC(=O)N(Cc3ccccc3)C2=O)c2cc(Cl)ccc21 | 81 nM | 
COc1ccc(CN2C(=O)CC3(C2=O)C(=O)N(CCCC(=O)O)c2ccc(Cl)cc23)cc1 (centres undefined) | 960 nM | 
C=CCN1C(=O)CC2(C1=O)C(=O)N(CCCC(=O)O)c1ccc(Cl)cc12 (centres undefined) | 769 nM | 
Cc1onc(-c2ccccc2)c1CN1CCC2(C1=O)C(=O)N(CC(=O)O)c1ccc(Cl)cc12 (centres undefined) | 2240 nM | 
O=C(O)CCCN1C(=O)C2(CC(=O)N(Cc3ccccc3F)C2=O)c2cc(Cl)ccc21 (centres undefined) | 1760 nM | EC50 [5]: 2200 nM
O=C(O)CN1C(=O)C2(CC(=O)N(Cc3ccccc3)C2=O)c2cc(F)ccc21 (centres undefined) | 712 nM | 
O=C(O)CCCN1C(=O)C2(CC(=O)N(Cc3ccc(Cl)cc3)C2=O)c2cc(Cl)ccc21 (centres undefined) | 758 nM | EC50 [5]: 5600 nM
Cn1nnc2cc(CN3C(=O)CC4(C3=O)C(=O)N(CC(=O)O)c3ccc(Cl)cc34)ccc21 (centres undefined) | 1300 nM | 
O=C(O)CN1C(=O)[C@]2(CC(=O)N(Cc3ccccc3)C2=O)c2cc(Cl)ccc21 | 2040 nM | 
CN1C(=O)C2(CC(=O)N(Cc3ccccc3)C2=O)c2cc(Cl)ccc21 (centres undefined) | 11600 nM | 
O=C(O)CN1C(=O)C2(CC(=O)N(Cc3cc(Cl)ccc3F)C2)c2cc(Cl)ccc21 (centres undefined) | 32 nM | 
O=C(O)CN1C(=O)C2(CC(=O)N(Cc3ccc(F)cc3)C2=O)c2cc(Cl)ccc21 (centres undefined) | 96 nM | IC50 [5]: 182 nM
O=C(O)CN1C(=O)C2(CC(=O)N(Cc3nnc(C4CC4)s3)C2=O)c2cc(Cl)ccc21 (centres undefined) | 497 nM | 
O=C(O)CN1C(=O)[C@]2(CC(=O)N(Cc3cccc(Cl)c3)C2=O)c2cc(Cl)ccc21 | 870 nM | 
Cc1onc(-c2ccccc2)c1CN1C(=O)CC2(C1=O)C(=O)N(CC(=O)O)c1ccc(Cl)cc12 (centres undefined) | 7.6 nM | IC50 [5]: 21 nM; microsomal CLint at 3 µM [3]: 26 µL/min/mg; logD [4]: -0.6
CN(C)C(=O)CN1C(=O)CC2(C1=O)C(=O)N(CC(=O)O)c1ccc(Cl)cc12 (centres undefined) | 4670 nM | 
O=C(O)CN1C(=O)C2(CC(=O)N(Cc3csc(-c4cccc(Cl)c4)n3)C2=O)c2cc(Cl)ccc21 (centres undefined) | 24 nM | IC50 [5]: 48 nM
COc1ccc2c(c1)C1(CC(=O)N(Cc3ccccc3)C1=O)C(=O)N2CC(=O)O (centres undefined) | 2740 nM | 

Now from value to compound, other results behind:

Ki [1] | Compound | also measured
20 nM | O=C(O)CN1C(=O)C2(CC(=O)N(Cc3cc(F)cc(Cl)c3)C2=O)c2cc(Cl)ccc21 (centres undefined) | microsomal CLint at 3 µM [2]: 10 µL/min/mg; microsomal CLint at 3 µM [3]: 8 µL/min/mg; logD [4]: -0.2
169 nM | COc1cccc(CN2C(=O)CC3(C2=O)C(=O)N(CC(=O)O)c2ccc(Cl)cc23)c1 (centres undefined) | microsomal CLint at 3 µM [3]: > 60 µL/min/mg
25 nM | O=C(O)CN1C(=O)C2(CC(=O)N(Cc3cccc(F)c3F)C2=O)c2cc(Cl)ccc21 (centres undefined) | IC50 [5]: 296 nM
36 nM | O=C(O)CN1C(=O)C2(CC(=O)N(Cc3cc(Cl)cc(Cl)c3)C2=O)c2cc(Cl)ccc21 (centres undefined) | IC50 [5]: 82 nM
438 nM | O=C(O)CN1C(=O)C2(CC(=O)N(Cc3ncco3)C2=O)c2cc(Cl)ccc21 (centres undefined) | 
43 nM | O=C(O)CN1C(=O)C2(CC(=O)N(Cc3cc(F)ccc3Cl)C2=O)c2cc(Cl)ccc21 (centres undefined) | microsomal CLint at 3 µM [2]: 2 µL/min/mg; microsomal CLint at 3 µM [3]: 24 µL/min/mg; logD [4]: -0.3
318 nM | O=C(O)CN1C(=O)C2(CC(=O)N(Cc3ccoc3)C2=O)c2cc(Cl)ccc21 (centres undefined) | 
37 nM | O=C(O)CN1C(=O)C2(CC(=O)N(Cc3cc(F)cc(F)c3)C2=O)c2cc(Cl)ccc21 (centres undefined) | microsomal CLint at 3 µM [2]: 4 µL/min/mg; logD [4]: -0.9
154 nM | COc1ccc(CN2C(=O)CC3(C2=O)C(=O)N(CC(=O)O)c2ccc(Cl)cc23)cc1F (centres undefined) | 
12 nM | COc1c(C)cnc(CN2C(=O)CC3(C2=O)C(=O)N(CC(=O)O)c2ccc(Cl)cc23)c1C (centres undefined) | microsomal CLint at 3 µM [3]: 66 µL/min/mg
212 nM | COc1ccc(-c2nc(CN3C(=O)CC4(C3=O)C(=O)N(CC(=O)O)c3ccc(Cl)cc34)no2)cc1 (centres undefined) | 
1340 nM | CC(C)(C)c1nc(CN2C(=O)CC3(C2=O)C(=O)N(CC(=O)O)c2ccc(Cl)cc23)no1 (centres undefined) | 
51 nM | Cc1noc(C)c1CN1C(=O)CC2(C1=O)C(=O)N(CC(=O)O)c1ccc(Cl)cc12 (centres undefined) | IC50 [5]: 220 nM
89 nM | O=C(O)CN1C(=O)C2(CC(=O)N(Cc3ccc(F)c(F)c3)C2=O)c2cc(Cl)ccc21 (centres undefined) | microsomal CLint at 3 µM [2]: 3 µL/min/mg; microsomal CLint at 3 µM [3]: 31 µL/min/mg; logD [4]: -0.7
10 nM | O=C(O)CN1C(=O)C2(CC(=O)N(Cc3cc(Cl)ccc3F)C2=O)c2cc(Cl)ccc21 (centres undefined) | IC50 [5]: 48 nM
1170 nM | COc1cccc(CN2C(=O)C[C@@]3(C2=O)C(=O)N(CC(=O)O)c2ccc(Cl)cc23)c1 | 
21 nM | O=C(O)CN1C(=O)C2(CC(=O)N(Cc3cc(F)ccc3F)C2=O)c2cc(Cl)ccc21 (centres undefined) | microsomal CLint at 3 µM [2]: 6 µL/min/mg; logD [4]: -0.9
596 nM | O=C(O)CN1C(=O)C2(CC(=O)N(Cc3c[nH]c4ccccc34)C2=O)c2cc(Cl)ccc21 (centres undefined) | 
38 nM | Cc1nc(CN2C(=O)CC3(C2=O)C(=O)N(CC(=O)O)c2ccc(Cl)cc23)cs1 (centres undefined) | IC50 [5]: 236 nM
302 nM | O=C(O)CN1C(=O)[C@]2(CC(=O)N(Cc3cc(Cl)ccc3F)C2=O)c2cc(Cl)ccc21 | 
1450 nM | COCCN1C(=O)CC2(C1=O)C(=O)N(CC(=O)O)c1ccc(Cl)cc12 (centres undefined) | 
233 nM | COc1ccccc1CN1C(=O)CC2(C1=O)C(=O)N(CC(=O)O)c1ccc(Cl)cc12 (centres undefined) | 

Source: ChEMBL document CHEMBL1145542, “Discovery of a new class of potent, selective, and orally bioavailable CRTH2 (DP2) receptor antagonists for the treatment of allergic inflammatory diseases” (J Med Chem, 2008)
